Measured values published in ChEMBL document CHEMBL1795285, “Facile fabrication of promising protein tyrosine phosphatase (PTP) inhibitor entities based on 'clicked' serine/threonine-monosaccharide hybrids” (Bioorg Med Chem, 2011).
Calls of active or inactive are those of the source. The calls are words filed in the database; no cut-off is given here.

Legend:
HCT-116 = experiment: Cytotoxicity against human HCT116 cells after 72 hrs by MTT assay; type: functional, cell-based; settings: HCT-116, 72 h
In short: (§1)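 Cells seeded at 2000/well and held 24 h at 37 °C, 5% CO2 before treatment. After a 3 h MTT incubation, medium was replaced by DMSO. Absorbance read at 550 nm against a 690 nm reference, with OD taken as proportional to viable cell number.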

HeLa = experiment: Cytotoxicity against human HeLa cells after 72 hrs by MTT assay; type: functional, cell-based; in short: as §1
[1] = target: T1, M-phase inducer phosphatase 2 (Homo sapiens, UniProt P30305); experiment: Inhibition of human Cdc25B
T1 sequence (P30305 whole entry): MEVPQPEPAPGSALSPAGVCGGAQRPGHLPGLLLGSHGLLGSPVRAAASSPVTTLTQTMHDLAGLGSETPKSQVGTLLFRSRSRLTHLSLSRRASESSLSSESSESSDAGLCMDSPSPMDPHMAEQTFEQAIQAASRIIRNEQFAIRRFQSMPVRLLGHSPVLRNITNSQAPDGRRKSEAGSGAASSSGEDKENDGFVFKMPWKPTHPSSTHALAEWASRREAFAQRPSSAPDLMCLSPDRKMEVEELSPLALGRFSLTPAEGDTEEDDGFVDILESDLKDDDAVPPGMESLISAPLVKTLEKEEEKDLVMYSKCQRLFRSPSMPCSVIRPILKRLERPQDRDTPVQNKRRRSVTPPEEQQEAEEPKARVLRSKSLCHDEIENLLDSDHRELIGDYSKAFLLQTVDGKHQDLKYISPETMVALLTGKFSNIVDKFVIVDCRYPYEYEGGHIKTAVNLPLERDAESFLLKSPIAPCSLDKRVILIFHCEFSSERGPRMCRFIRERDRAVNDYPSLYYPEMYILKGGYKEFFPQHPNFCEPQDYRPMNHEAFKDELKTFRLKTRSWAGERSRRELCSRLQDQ

[2] = target: Tyrosine-protein phosphatase non-receptor type 6 (Homo sapiens, UniProt P29350); experiment: Inhibition of SHP1
Sequence of Tyrosine-protein phosphatase non-receptor type 6 (P29350 whole entry): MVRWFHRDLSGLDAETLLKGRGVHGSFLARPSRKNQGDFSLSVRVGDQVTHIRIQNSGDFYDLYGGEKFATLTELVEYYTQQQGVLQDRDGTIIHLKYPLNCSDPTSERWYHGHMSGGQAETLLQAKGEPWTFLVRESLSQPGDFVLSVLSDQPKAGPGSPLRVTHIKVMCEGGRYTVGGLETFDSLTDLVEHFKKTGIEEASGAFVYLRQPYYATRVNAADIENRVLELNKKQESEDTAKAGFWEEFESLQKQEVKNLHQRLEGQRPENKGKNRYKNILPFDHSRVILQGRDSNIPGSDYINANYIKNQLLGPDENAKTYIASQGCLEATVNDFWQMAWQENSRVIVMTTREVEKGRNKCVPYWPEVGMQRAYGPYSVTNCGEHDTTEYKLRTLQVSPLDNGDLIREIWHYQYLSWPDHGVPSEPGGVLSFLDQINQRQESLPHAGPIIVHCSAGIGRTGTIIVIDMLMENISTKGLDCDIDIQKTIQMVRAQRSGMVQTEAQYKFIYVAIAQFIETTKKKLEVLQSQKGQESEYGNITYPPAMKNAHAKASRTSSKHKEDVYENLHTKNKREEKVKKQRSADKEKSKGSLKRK

[3] = target: T2, M-phase inducer phosphatase 1 (Homo sapiens, UniProt P30304); experiment: Inhibition of human CDC25A
T2 sequence (P30304 whole entry): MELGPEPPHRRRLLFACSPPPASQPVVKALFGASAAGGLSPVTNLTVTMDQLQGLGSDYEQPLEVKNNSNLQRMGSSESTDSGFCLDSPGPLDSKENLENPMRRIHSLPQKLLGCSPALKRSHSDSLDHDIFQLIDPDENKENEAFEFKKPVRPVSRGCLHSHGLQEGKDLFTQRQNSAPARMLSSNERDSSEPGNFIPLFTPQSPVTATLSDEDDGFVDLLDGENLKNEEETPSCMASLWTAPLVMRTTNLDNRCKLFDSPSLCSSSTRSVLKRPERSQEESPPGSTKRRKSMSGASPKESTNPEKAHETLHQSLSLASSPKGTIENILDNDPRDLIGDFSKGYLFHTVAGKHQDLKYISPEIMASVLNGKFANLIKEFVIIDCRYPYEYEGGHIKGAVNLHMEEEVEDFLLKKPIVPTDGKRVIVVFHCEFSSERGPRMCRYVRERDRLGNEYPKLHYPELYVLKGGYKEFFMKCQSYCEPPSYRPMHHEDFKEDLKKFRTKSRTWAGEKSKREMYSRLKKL

[4] = target: T3, Tyrosine-protein phosphatase non-receptor type 1 (Homo sapiens, UniProt P18031); experiment: Inhibition of human recombinant […] catalytic domain using pNPP substrate
T3 sequence (P18031 whole entry): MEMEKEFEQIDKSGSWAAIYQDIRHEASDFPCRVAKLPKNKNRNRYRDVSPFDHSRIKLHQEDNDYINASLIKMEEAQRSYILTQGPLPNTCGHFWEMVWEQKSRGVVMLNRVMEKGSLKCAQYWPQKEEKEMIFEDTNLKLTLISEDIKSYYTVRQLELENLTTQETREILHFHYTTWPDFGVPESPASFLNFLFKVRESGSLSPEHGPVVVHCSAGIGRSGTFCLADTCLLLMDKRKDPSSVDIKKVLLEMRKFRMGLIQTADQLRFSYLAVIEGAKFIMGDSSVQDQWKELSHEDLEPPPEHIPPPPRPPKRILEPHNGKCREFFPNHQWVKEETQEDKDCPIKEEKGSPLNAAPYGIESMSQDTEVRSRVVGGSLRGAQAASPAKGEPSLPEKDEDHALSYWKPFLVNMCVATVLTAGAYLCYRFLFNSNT
In short: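 Recombinant human PTP1B catalytic domain (30 nM) with 2 mM pNPP in 50 mM MOPS, pH 6.5, at 30 °C. Inhibitor diluted around the estimated IC50. Initial rate taken from the early linear part of the 405 nm trace over 2 min. IC50 from nonlinear fit of % inhibition vs [I] with a Hill-coefficient equation. Means of three experiments.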

[5] = target: Receptor-type tyrosine-protein phosphatase F (Homo sapiens, UniProt P10586); experiment: Inhibition of human LAR
Sequence of Receptor-type tyrosine-protein phosphatase F (P10586 whole entry): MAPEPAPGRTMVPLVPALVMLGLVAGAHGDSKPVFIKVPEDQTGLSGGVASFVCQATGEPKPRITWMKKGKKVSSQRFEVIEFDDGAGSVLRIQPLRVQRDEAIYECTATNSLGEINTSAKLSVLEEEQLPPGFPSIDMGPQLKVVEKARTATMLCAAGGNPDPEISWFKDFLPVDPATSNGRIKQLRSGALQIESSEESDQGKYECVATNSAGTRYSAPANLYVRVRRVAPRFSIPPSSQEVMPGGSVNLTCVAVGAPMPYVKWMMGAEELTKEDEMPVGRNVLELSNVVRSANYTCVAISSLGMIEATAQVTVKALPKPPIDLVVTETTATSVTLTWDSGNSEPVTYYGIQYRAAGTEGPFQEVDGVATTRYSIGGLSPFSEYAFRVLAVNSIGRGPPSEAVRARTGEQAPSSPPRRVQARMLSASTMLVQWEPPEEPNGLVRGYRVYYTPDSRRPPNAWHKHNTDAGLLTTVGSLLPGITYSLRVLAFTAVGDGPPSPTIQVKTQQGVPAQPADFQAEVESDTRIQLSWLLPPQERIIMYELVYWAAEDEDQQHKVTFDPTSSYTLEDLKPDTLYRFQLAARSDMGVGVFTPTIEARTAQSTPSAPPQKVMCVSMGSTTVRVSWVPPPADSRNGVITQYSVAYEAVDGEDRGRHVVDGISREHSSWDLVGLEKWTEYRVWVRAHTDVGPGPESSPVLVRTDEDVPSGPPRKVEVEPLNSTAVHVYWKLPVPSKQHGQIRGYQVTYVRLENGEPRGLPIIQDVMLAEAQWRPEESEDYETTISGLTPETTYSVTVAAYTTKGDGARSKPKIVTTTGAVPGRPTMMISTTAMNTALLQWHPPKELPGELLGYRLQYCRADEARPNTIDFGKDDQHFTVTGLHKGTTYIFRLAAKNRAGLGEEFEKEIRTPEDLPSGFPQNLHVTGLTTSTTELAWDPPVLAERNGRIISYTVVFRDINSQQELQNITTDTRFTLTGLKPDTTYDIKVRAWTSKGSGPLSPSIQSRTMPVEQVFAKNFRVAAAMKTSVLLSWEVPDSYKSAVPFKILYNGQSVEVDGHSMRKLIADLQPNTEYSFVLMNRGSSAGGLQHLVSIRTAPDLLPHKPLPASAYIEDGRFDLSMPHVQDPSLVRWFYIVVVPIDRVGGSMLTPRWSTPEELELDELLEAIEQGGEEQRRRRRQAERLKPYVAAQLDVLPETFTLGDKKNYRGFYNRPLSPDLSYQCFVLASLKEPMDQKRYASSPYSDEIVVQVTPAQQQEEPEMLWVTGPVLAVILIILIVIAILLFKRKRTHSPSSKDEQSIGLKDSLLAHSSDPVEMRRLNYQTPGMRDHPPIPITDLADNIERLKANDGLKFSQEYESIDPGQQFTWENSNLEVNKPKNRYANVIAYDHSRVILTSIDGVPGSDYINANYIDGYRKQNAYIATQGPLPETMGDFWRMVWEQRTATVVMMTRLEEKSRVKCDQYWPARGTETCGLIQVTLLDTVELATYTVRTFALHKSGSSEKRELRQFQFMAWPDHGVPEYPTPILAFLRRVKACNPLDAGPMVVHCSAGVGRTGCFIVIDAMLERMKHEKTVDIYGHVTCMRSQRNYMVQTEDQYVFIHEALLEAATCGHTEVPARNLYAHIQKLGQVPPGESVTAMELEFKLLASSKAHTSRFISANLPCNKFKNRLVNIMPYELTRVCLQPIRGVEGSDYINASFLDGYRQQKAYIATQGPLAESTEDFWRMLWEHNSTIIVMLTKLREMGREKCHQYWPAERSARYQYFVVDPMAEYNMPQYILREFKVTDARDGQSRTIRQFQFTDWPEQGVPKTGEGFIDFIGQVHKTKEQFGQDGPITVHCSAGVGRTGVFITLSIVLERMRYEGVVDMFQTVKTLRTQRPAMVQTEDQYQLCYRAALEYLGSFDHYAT

[6] = target: T4, Tyrosine-protein phosphatase non-receptor type 11 (Homo sapiens, UniProt Q06124); experiment: Inhibition of SHP2
T4 sequence (Q06124 whole entry): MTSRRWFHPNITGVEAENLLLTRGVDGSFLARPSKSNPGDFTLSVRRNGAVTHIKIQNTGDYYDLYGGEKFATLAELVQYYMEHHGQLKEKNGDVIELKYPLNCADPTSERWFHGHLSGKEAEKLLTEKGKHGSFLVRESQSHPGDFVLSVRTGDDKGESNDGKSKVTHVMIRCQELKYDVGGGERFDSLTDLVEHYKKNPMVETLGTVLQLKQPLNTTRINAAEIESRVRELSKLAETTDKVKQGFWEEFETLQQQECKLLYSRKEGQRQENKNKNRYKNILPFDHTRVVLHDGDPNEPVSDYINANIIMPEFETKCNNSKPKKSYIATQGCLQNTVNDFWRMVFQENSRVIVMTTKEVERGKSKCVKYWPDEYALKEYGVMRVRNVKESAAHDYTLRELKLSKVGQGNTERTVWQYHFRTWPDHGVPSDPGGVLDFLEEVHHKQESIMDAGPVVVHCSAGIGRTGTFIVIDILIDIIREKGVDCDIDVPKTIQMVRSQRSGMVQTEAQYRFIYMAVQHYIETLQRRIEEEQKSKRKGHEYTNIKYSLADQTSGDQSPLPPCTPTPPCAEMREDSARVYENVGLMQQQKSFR

A549 = experiment: Cytotoxicity against human A549 cells after 72 hrs by MTT assay; type: functional, cell-based; settings: A549, 72 h; in short: as §1
[7] = target: T5, Tyrosine-protein phosphatase non-receptor type 2 (Homo sapiens, UniProt P17706); experiment: Inhibition of TCPTP
T5 sequence (P17706 whole entry): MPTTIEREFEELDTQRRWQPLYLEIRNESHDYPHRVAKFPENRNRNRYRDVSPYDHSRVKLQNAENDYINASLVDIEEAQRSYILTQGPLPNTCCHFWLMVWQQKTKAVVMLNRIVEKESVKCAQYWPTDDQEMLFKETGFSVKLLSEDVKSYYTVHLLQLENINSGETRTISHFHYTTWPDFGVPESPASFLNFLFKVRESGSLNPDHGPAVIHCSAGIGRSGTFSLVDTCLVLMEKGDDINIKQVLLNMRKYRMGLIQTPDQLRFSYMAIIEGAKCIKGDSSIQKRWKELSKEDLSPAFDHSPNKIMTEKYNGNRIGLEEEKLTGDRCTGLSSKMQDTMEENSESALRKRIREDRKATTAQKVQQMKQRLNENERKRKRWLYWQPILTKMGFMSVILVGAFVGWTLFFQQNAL

[8] = target: T3, Tyrosine-protein phosphatase non-receptor type 1; experiment: Competitive inhibition of human recombinant […] catalytic domain using pNPP substrate at 30 degC and pH 6.5 by Eadie-Hofstee plot
In short: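 For the inhibition-mode study, 30 nM PTP1B was run in 50 mM MOPS, pH 6.5, at 30 °C. pNPP was varied in twofold dilutions up to 80 mM, at several inhibitor concentrations. pNP release was read at 405 nm.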

[9] = target: T6, M-phase inducer phosphatase 2 (Homo sapiens) (UniProt P30305); experiment: Mixed type inhibition of human Cdc25B using pNPP substrate at 30 degC and pH 6.5 by Eadie-Hofstee plot
T6 sequence (whole entry): T1 sequence (P30305 whole entry)

In the case of `CO[C@H]1O[C@H](Cn2cc(CO[C@@H](C)[C@H](NC(=O)OC(C)(C)C)C(=O)O)nn2)[C@@H](OCc2ccccc2)[C@H](OCc2ccccc2)[C@H]1OCc1ccccc1`, the IC50 (HCT-116) is reported as 33.5 µM, the IC50 (HeLa) is reported as 69.5 µM and the IC50 [1] is reported as 27.1 µM. The IC50 [2] was > 120 µM, the IC50 [3] was 119 µM and the IC50 [4] was 22.3 µM. For the same compound, the IC50 [5] was > 120 µM, the IC50 [6] was > 120 µM and the IC50 (A549) was 62.8 µM. The IC50 [7] was 80.7 µM.
Work on `CO[C@H]1O[C@H](Cn2cc(COC[C@H](NC(=O)OC(C)(C)C)C(=O)O)nn2)[C@@H](OCc2ccccc2)[C@H](OCc2ccccc2)[C@@H]1OCc1ccccc1` yielded an IC50 (HCT-116) of 32.3 µM, an IC50 (HeLa) of 54.2 µM and an IC50 [1] of 8.2 µM. For the same compound, the IC50 [2] was > 120 µM, the IC50 [3] was 26.8 µM and the IC50 [4] was 18.5 µM. For the same compound, the IC50 [5] was > 120 µM, the IC50 [6] was > 120 µM and the IC50 (A549) was 97.3 µM. The IC50 [7] was 89.2 µM.
In the case of `CO[C@H]1O[C@H](Cn2cc(COC[C@H](NC(=O)OC(C)(C)C)C(=O)O)nn2)[C@@H](OCc2ccccc2)[C@H](OCc2ccccc2)[C@H]1OCc1ccccc1`, the IC50 (HCT-116) is reported as 46.3 µM, the IC50 (HeLa) is reported as 75.4 µM and the IC50 [1] is reported as 67.5 µM. For the same compound, the IC50 [2] was > 120 µM, the IC50 [3] was > 120 µM and the IC50 [4] was 67.8 µM. The IC50 [5] was > 120 µM, the IC50 [6] was > 120 µM and the IC50 (A549) was 120 µM. The IC50 [7] was > 120 µM.
With `CO[C@H]1O[C@H](Cn2cc(COC[C@H](NC(=O)OC(C)(C)C)C(=O)O)nn2)[C@H](OCc2ccccc2)[C@H](OCc2ccccc2)[C@H]1OCc1ccccc1` the IC50 (HCT-116) was > 120 µM, the IC50 (HeLa) was > 120 µM and the IC50 [1] was 20.6 µM. The IC50 [2] was > 120 µM, the IC50 [3] was > 120 µM and the IC50 [4] was 20.9 µM. The IC50 [5] was > 120 µM, the IC50 [6] was > 120 µM and the IC50 (A549) was > 120 µM. It also gave an IC50 [7] of 54.9 µM.
`C[C@H](OCc1cn([C@@H]2O[C@H](COCc3ccccc3)[C@@H](OCc3ccccc3)[C@H](OCc3ccccc3)[C@H]2OCc2ccccc2)nn1)[C@H](NC(=O)OC(C)(C)C)C(=O)O` was tested, and the IC50 (HCT-116) was 12 µM, the IC50 (HeLa) was 31.5 µM and the IC50 [1] was 11.6 µM. For the same compound, the IC50 [2] was > 120 µM, the IC50 [3] was 53 µM and the IC50 [4] was 7.1 µM. The IC50 [5] was > 120 µM, the IC50 [6] was > 120 µM and the IC50 (A549) was 25.3 µM. For the same compound, the IC50 [7] was 38.6 µM.
In the case of `CC(C)(C)OC(=O)N[C@@H](COCc1cn([C@@H]2O[C@H](CO)[C@@H](O)[C@H](O)[C@H]2O)nn1)C(=O)O`, the IC50 [1] is reported as > 120 µM, the IC50 [2] is reported as > 120 µM and the IC50 [4] is reported as > 120 µM. For the same compound, the IC50 [5] was > 120 µM and the IC50 [6] was > 120 µM.
`CO[C@H]1O[C@H](Cn2cc(CO[C@@H](C)[C@H](NC(=O)OC(C)(C)C)C(=O)O)nn2)[C@@H](OCc2ccccc2)[C@H](OCc2ccccc2)[C@@H]1OCc1ccccc1` was tested, and the IC50 (HCT-116) was 32.2 µM, the IC50 (HeLa) was 53.7 µM and the IC50 [1] was 12.2 µM. The IC50 [2] was > 120 µM, the IC50 [3] was 51.6 µM and the IC50 [4] was 26 µM. The IC50 [5] was > 120 µM, the IC50 [6] was > 120 µM and the IC50 (A549) was 57.2 µM. The IC50 [7] was 105 µM.
`CO[C@H]1O[C@H](Cn2cc(CO[C@@H](C)[C@H](NC(=O)OC(C)(C)C)C(=O)O)nn2)[C@H](OCc2ccccc2)[C@H](OCc2ccccc2)[C@H]1OCc1ccccc1` was tested, and the IC50 (HCT-116) was 36.6 µM, the IC50 (HeLa) was 56.4 µM and the IC50 [1] was 31.1 µM. For the same compound, the IC50 [2] was > 120 µM, the IC50 [3] was > 120 µM and the IC50 [4] was 15.3 µM. The IC50 [5] was > 120 µM, the IC50 [6] was > 120 µM and the IC50 (A549) was 108 µM. For the same compound, the IC50 [7] was > 120 µM.
`CC(C)(C)OC(=O)N[C@@H](COCc1cn([C@@H]2O[C@H](COCc3ccccc3)[C@@H](OCc3ccccc3)[C@H](OCc3ccccc3)[C@H]2OCc2ccccc2)nn1)C(=O)O` was tested, and the IC50 (HCT-116) was 12.8 µM, the IC50 (HeLa) was 25.3 µM and the IC50 [1] was 6.2 µM. The IC50 [2] was 40.4 µM, the IC50 [3] was 24.3 µM and the IC50 [4] was 5.9 µM. For the same compound, the IC50 [5] was > 120 µM, the Ki [8] was 3.9 µM and the inhibition [9] was “Active”. It also gave an IC50 [6] of 47.6 µM, an IC50 (A549) of 35.2 µM and an IC50 [7] of 12.5 µM.
